Measured values published in ChEMBL document CHEMBL1128434, “Gonadotropin-releasing hormone antagonists: novel members of the azaline B family” (1995).

Key:
[1] = target: T1, Gonadotropin-releasing hormone receptor (Rattus norvegicus) (UniProt P30969); assay: In vitro potency to inhibit GnRH-mediated LH secretion by cultured pituitary cells relative to [Ac-delta-Pro1,DFpa2,DTrp36]GnRH.; assay type: functional, cell-based; conditions: Pituitary gland cell
T1 sequence (whole entry): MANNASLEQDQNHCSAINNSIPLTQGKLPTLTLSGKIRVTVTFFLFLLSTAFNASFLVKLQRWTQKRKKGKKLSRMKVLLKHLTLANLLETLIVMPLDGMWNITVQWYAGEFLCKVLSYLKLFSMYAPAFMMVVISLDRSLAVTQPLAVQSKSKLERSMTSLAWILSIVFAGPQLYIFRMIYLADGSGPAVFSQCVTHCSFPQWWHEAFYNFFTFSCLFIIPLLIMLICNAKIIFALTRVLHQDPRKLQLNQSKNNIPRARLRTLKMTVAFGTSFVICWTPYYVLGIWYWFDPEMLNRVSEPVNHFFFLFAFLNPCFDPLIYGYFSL
Summary of the method: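 Dispersed rat pituitary cells in culture; antagonist inhibition of GnRH-stimulated LH secretion. Potency expressed relative to standard antagonist [Ac-Δ3Pro1,D4FPhe2,DTrp3,6]GnRH taken as 1.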

[2] = target: T1, Gonadotropin-releasing hormone receptor (Rattus norvegicus); assay: Duration of action measured using castrated male rat assay to inhibit luteinizing hormone release.; fully active at 72 hr; assay type: functional
Rattus norvegicus [3] = species on record: Rattus norvegicus; assay: Effect in the anti ovulatory assay (AOA) in rats expressed as no. of rats ovulating/No of rats treated at 2.5 mg; 0/6; assay type: functional
Rattus norvegicus [4] = species on record: Rattus norvegicus; assay: Effect in the anti ovulatory assay (AOA) in rats expressed as no. of rats ovulating/No of rats treated at 1.0 mg; 9/18; assay type: functional
Rattus norvegicus [5] = species on record: Rattus norvegicus; assay: Effect in the anti ovulatory assay (AOA) in rats expressed as no. of rats ovulating/No of rats treated at 1.0 mg; 2/2; assay type: functional
Rattus norvegicus [6] = species on record: Rattus norvegicus; assay: Effect in the anti ovulatory assay (AOA) in rats expressed as no. of rats ovulating/No of rats treated at 2.5 mg; 4/8; assay type: functional
Rattus norvegicus [7] = species on record: Rattus norvegicus; assay: Effect in the anti ovulatory assay (AOA) in rats expressed as no. of rats ovulating/No of rats treated at 1.0 mg; 8/8; assay type: functional
Rattus norvegicus [8] = species on record: Rattus norvegicus; assay: Duration of action measured using castrated male rat assay to inhibit luteinizing hormone release.; fully active at 48 hr but not at 72 hr; assay type: functional
[9] = target: T1, Gonadotropin-releasing hormone receptor (Rattus norvegicus); assay: Effect in the anti ovulatory assay (AOA) in rats expressed as no. of rats ovulating/No of rats treated at 2.5 mg; 0/8; assay type: functional
Rattus norvegicus [10] = species on record: Rattus norvegicus; assay: Effect in the anti ovulatory assay (AOA) in rats expressed as no. of rats ovulating/No of rats treated at 50 mg; 4/7; assay type: functional
Rattus norvegicus [11] = species on record: Rattus norvegicus; assay: Effect in the anti ovulatory assay (AOA) in rats expressed as no. of rats ovulating/No of rats treated at 10 mg; 2/6; assay type: functional
Rattus norvegicus [12] = species on record: Rattus norvegicus; assay: Effect in the anti ovulatory assay (AOA) in rats expressed as no. of rats ovulating/No of rats treated at 25 mg; 0/3; assay type: functional
Rattus norvegicus [13] = species on record: Rattus norvegicus; assay: Effect in the anti ovulatory assay (AOA) in rats expressed as no. of rats ovulating/No of rats treated at 2.0 mg; 1/10; assay type: functional
[14] = target: T1, Gonadotropin-releasing hormone receptor (Rattus norvegicus); assay: Duration of action, measured using castrated male rat assay to inhibit luteinizing hormone release.; fully active at 24 hr but not at 48 hr; assay type: functional
Rattus norvegicus [15] = species on record: Rattus norvegicus; assay: Effect in the anti ovulatory assay (AOA) in rats expressed as no. of rats ovulating/No of rats treated at 1.0 mg; 7/14; assay type: functional
Rattus norvegicus [16] = species on record: Rattus norvegicus; assay: Effect in the anti ovulatory assay (AOA) in rats expressed as no. of rats ovulating/No of rats treated at 1.0 mg; 1/10; assay type: functional

In the case of `CC(=O)N[C@H](Cc1ccc2ccccc2c1)C(=O)N[C@H](Cc1ccc(Cl)cc1)C(=O)N[C@H](Cc1cccnc1)C(=O)N[C@@H](CO)C(=O)N[C@@H](Cc1ccc(NC(=O)CCNc2n[nH]c(N)n2)cc1)C(=O)N[C@H](Cc1ccc(NC(=O)CCNc2n[nH]c(N)n2)cc1)C(=O)N[C@@H](CC(C)C)C(=O)N[C@@H](CCCCNC(C)C)C(=O)N1CCC[C@H]1C(=O)N[C@H](C)N`, the Relative potency [1] is reported as 0.52, the Duration of action [2] is reported as 72 h and the “No. of rats ovulated” value (Rattus norvegicus [3]) is reported as 0. The “No. of rats ovulated” value (Rattus norvegicus [4]) was 9.

With `CC(=O)N[C@H](Cc1ccc2ccccc2c1)C(=O)N[C@H](Cc1ccc(Cl)cc1)C(=O)N[C@H](Cc1cccnc1)C(=O)N[C@@H](CO)C(=O)N[C@@H](Cc1ccc(NC(=O)C2CCC(=O)N2)cc1)C(=O)N[C@H](Cc1ccc(NC(=O)C2CCC(=O)N2)cc1)C(=O)N[C@@H](CC(C)C)C(=O)N[C@@H](CCCCNC(C)C)C(=O)N1CCC[C@H]1C(=O)N[C@H](C)N` (some centres not stated) the “No. of rats ovulated” value (Rattus norvegicus [5]) was 2 and the “No. of rats ovulated” value (Rattus norvegicus [6]) was 4.

`CC(=O)Nc1ccc(C[C@H](NC(=O)[C@H](CO)NC(=O)[C@@H](Cc2cccnc2)NC(=O)[C@@H](Cc2ccc(Cl)cc2)NC(=O)[C@@H](Cc2ccc3ccccc3c2)NC(C)=O)C(=O)N[C@H](Cc2ccc(NC(C)=O)cc2)C(=O)N[C@@H](CC(C)C)C(=O)N[C@@H](CCCCNC(C)C)C(=O)N2CCC[C@H]2C(=O)N[C@@H](C)N)cc1` was tested, and the “No. of rats ovulated” value (Rattus norvegicus [7]) was 8, the Duration of action (Rattus norvegicus [8]) was 48 h and the No. of rats ovulated [9] was 0.

`CC(=O)N[C@H](Cc1ccc2ccccc2c1)C(=O)N[C@H](Cc1ccc(Cl)cc1)C(=O)N[C@H](Cc1cccnc1)C(=O)N[C@@H](CO)C(=O)N[C@@H](Cc1ccc(Nc2n[nH]c(N)n2)cc1)C(=O)N[C@H](Cc1ccc(Nc2n[nH]c(N)n2)cc1)C(=O)N[C@@H](CC(C)C)C(=O)N[C@@H](Cc1ccc(NC(C)C)cc1)C(=O)N1CCC[C@H]1C(=O)N[C@H](C)N` was tested, and the “No. of rats ovulated” value (Rattus norvegicus [10]) was 4.

With `CC(=O)Nc1ccc(C[C@H](NC(=O)[C@H](CO)NC(=O)[C@@H](Cc2cccnc2)NC(=O)[C@@H](Cc2ccc(Cl)cc2)NC(=O)[C@H](Cc2ccc3ccccc3c2)NC(C)=O)C(=O)N[C@H](Cc2ccc(NC(C)=O)cc2)C(=O)N[C@@H](CC(C)C)C(=O)N[C@@H](CCCCNC(C)C)C(=O)N2CCC[C@H]2C(=O)N[C@H](C)N)cc1` the “No. of rats ovulated” value (Rattus norvegicus [11]) was 2 and the “No. of rats ovulated” value (Rattus norvegicus [12]) was 0.

For `CC(=O)N[C@H](Cc1ccc2ccccc2c1)C(=O)N[C@H](Cc1ccc(Cl)cc1)C(=O)N[C@H](Cc1cccnc1)C(=O)N[C@@H](CO)C(=O)N[C@@H](CCCCNc1n[nH]c(N)n1)C(=O)N[C@H](CCCCNc1n[nH]c(N)n1)C(=O)N[C@@H](CC(C)C)C(=O)N[C@@H](CCCCNC(C)C)C(=O)N1CCC[C@H]1C(=O)N[C@H](C)N`, the Relative potency [1] was 0.23, the “No. of rats ovulated” value (Rattus norvegicus [13]) was 1 and the Duration of action [14] was 24 h.

With `CC(=O)Nc1ccc(C[C@@H](NC(=O)[C@H](Cc2ccc(Nc3n[nH]c(N)n3)cc2)NC(=O)[C@H](CO)NC(=O)[C@@H](Cc2cccnc2)NC(=O)[C@@H](Cc2ccc(Cl)cc2)NC(=O)[C@@H](Cc2ccc3ccccc3c2)NC(C)=O)C(=O)N[C@@H](CC(C)C)C(=O)N[C@@H](CCCCNC(C)C)C(=O)N2CCC[C@H]2C(=O)N[C@H](C)N)cc1` the Relative potency [1] was 0.82, the Duration of action [2] was 72 h and the “No. of rats ovulated” value (Rattus norvegicus [15]) was 7. For the same compound, the No. of rats ovulated [9] was 0.

Compound `CCC(=O)Nc1ccc(C[C@H](NC(=O)[C@H](CO)NC(=O)[C@@H](Cc2cccnc2)NC(=O)[C@@H](Cc2ccc(Cl)cc2)NC(=O)[C@@H](Cc2ccc3ccccc3c2)NC(C)=O)C(=O)N[C@H](Cc2ccc(NC(=O)CC)cc2)C(=O)N[C@@H](CC(C)C)C(=O)N[C@@H](CCCCNC(C)C)C(=O)N2CCC[C@H]2C(=O)N[C@H](C)N)cc1` has a Duration of action [2] of 72 h, a No. of rats ovulated [9] of 0 and a No. of rats ovulated (Rattus norvegicus [16]) of 4.
